Data taken from ChEMBL document CHEMBL1124084, “Studies on scavengers of active oxygen species. 1. Synthesis and biological activity of 2-O-alkylascorbic acids” (J Med Chem, 1988).
pIC50: −log10 of the molar value. Activity calls are given as the source filed them. No cut-off for these calls is given here.

Legend:
Rattus norvegicus [1] = species on record: Rattus norvegicus; assay: Antilipid peroxidation was measured at 10e-5 M concentration.; assay type: functional
In short: (§1)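 Rat brain lipid peroxidation: brains from male SD rats (12 weeks old), exsanguinated under pentobarbital anaesthesia, homogenized to 5% in phosphate buffer pH 7.4. Homogenate incubated with test drug at 37 °C for 1 h. Lipid peroxide quantified by the thiobarbituric acid method.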

Rattus norvegicus [2] = assay: Effect of AOS scavenger on premeture ventricular complexes PVCs, arrhythmias induced by ischemia-reperfusion in anesthetized rat, duration at 10 mg/kg; assay type: functional, Cardiac ventricle
Rattus norvegicus [3] = assay: Effect of AOS scavenger on ventricular tachycardia (VT),arrhythmias induced by ischemia-reperfusion in anesthetized rat, duration at 10 mg/kg; assay type: functional, Cardiac ventricle
Rattus norvegicus [4] = assay: Effect of AOS scavenger on ventricular tachycardia (VT), arrhythmias induced by ischemia-reperfusion in anesthetized rat, frequency, times at 10 mg/kg; assay type: functional, Cardiac ventricle
Rattus norvegicus [5] = assay: Effect of AOS scavenger on ventricular fibrillation (VF), arrhythmias induced by ischemia-reperfusion in anesthetized rat, frequency, times at 10 mg/kg; assay type: functional, Cardiac ventricle
Rattus norvegicus [6] = assay: Effect of AOS scavenger on ventricular fibrillation (VF),arrhythmias induced by ischemia-reperfusion in anesthetized rat, incidence at 10 mg/kg; 3/6; assay type: functional, Cardiac ventricle
Rattus norvegicus [7] = assay: Effect of AOS scavenger on ventricular fibrillation (VF),arrhythmias induced by ischemia-reperfusion in anesthetized rat, duration at 10 mg/kg; assay type: functional, Cardiac ventricle
[8] = Reducing activity determined by the use of stable radical alpha,alpha-di-phenyl-beta-picrylhydrazyl (DPPH); parameters: concentration or dose not given beside the values
Rattus norvegicus [9] = assay: Effect of AOS scavenger on ventricular tachycardia (VT),arrhythmias induced by ischemia-reperfusion in anesthetized rat, incidence at 10 mg/kg
Rattus norvegicus [10] = species on record: Rattus norvegicus; assay: Antilipid peroxidation was determined; assay type: functional; in short: as §1
Rattus norvegicus [11] = assay: Effect of AOS scavenger on ventricular tachycardia (VT), arrhythmias induced by ischemia-reperfusion in anesthetized rat at requency, times 10 mg/kg; assay type: functional, Cardiac ventricle
Rattus norvegicus [12] = species on record: Rattus norvegicus; assay: Inhibition of lipid peroxidation was determined with rat brain tissue homogenates; assay type: functional
In short: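 Brains excised from male SD rats (12 weeks), exsanguinated under pentobarbital anesthesia; 5% homogenate in phosphate buffer pH 7.4 incubated with test drug 1 h at 37 °C; lipid peroxide quantified by thiobarbituric acid method.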

Rattus norvegicus [13] = assay: Effect of AOS scavenger on ventricular fibrillation (VF),arrhythmias induced by ischemia-reperfusion in anesthetized rat, incidence at 10 mg/kg; 2/7; assay type: functional, Cardiac ventricle
Rattus norvegicus [14] = species on record: Rattus norvegicus; assay: Antilipid peroxidation was determined; No effect; assay type: functional; in short: as §1
Rattus norvegicus [15] = assay: Effect of AOS scavenger on ventricular tachycardia (VT),arrhythmias induced by ischemia-reperfusion in anesthetized rat duration at 10 mg/kg; assay type: functional, Cardiac ventricle
Rattus norvegicus [16] = assay: Effect of AOS scavenger on ventricular fibrillation (VF),arrhythmias induced by ischemia-reperfusion in anesthetized rat; incidence at 10 mg/kg 7/8; assay type: functional, Cardiac ventricle
Rattus norvegicus [17] = assay: Effect of AOS scavenger on ventricular tachycardia (VT),arrhythmias induced by ischemia-reperfusion in anesthetized rat, incidence at 10 mg/kg; 8/8; assay type: functional, Cardiac ventricle
Rattus norvegicus [18] = assay: Effect of AOS scavenger on ventricular tachycardia (VT),arrhythmias induced by ischemia-reperfusion in anesthetized rat, frequency, times at 10 mg/kg; assay type: functional, Cardiac ventricle
Rattus norvegicus [19] = assay: Effect of AOS scavenger on ventricular fibrillation (VF),arrhythmias induced by ischemia-reperfusion in anesthetized rat, incidence at 10 mg/kg; 4/7; assay type: functional, Cardiac ventricle
Rattus norvegicus [20] = assay: Effect of AOS scavenger on ventricular tachycardia (VT),arrhythmias induced by ischemia-reperfusion in anesthetized rat, incidence at 10 mg/kg; 6/7; assay type: functional, Cardiac ventricle
Rattus norvegicus [21] = assay: Effect of AOS scavenger on ventricular fibrillation (VF),arrhythmias induced by ischemia-reperfusion in anesthetized rat, duration at 10 mg/kg
Rattus norvegicus [22] = assay: Effect of AOS scavenger on ventricular fibrillation (VF),arrhythmias induced by ischemia-reperfusion in anesthetized rat, frequency at 10 mg/kg

**Q.** Which Antilipid peroxidation (Rattus norvegicus [1]) does the source give for `CCCCCCCCCCCCCCCCCCOC1=C(O)C(=O)OC1C(O)CO` (configuration not stated) here?
**A.** 34.5%

**Q.** And the PVCs (Rattus norvegicus [2])?
**A.** 3.9

**Q.** What about the Duration (Rattus norvegicus [3]) of the same compound?
**A.** <4 s

**Q.** And the Frequency (Rattus norvegicus [4])?
**A.** 2.3

**Q.** What about the Frequency (Rattus norvegicus [5]) of the same compound?
**A.** <0.8

**Q.** And the Incidence (Rattus norvegicus [6])?
**A.** 3 N

**Q.** What about the Duration (Rattus norvegicus [7]) of the same compound?
**A.** <1.9 s

**Q.** What about the Reducing activity [8] of the same compound?
**A.** 94.5%

**Q.** What about the Incidence (Rattus norvegicus [9]) of the same compound?
**A.** 4 N

**Q.** What does the source list for `CCCCCCCCCCCCCCOC1=C(O)OC(C(O)CO)C1=O` (configuration not stated)?
**A.** Antilipid peroxidation (Rattus norvegicus [10]): 54.8%; Activity (Rattus norvegicus [2]): <3.5 min; Duration (Rattus norvegicus [3]): 12.9 s; Frequency (Rattus norvegicus [11]): <2.6; Frequency (Rattus norvegicus [5]): <0.6; pIC50 (Rattus norvegicus [12]): 5.13; Incidence (Rattus norvegicus [13]): 2 N; Duration (Rattus norvegicus [7]): 10.1 s; Reducing activity [8]: 95.4%

**Q.** For `O=C1C(OCc2ccccc2)=C(O)OC1C(O)CO` (configuration not stated), which Antilipid peroxidation (Rattus norvegicus [14]) is on record?
**A.** inactive

**Q.** What about the PVCs (Rattus norvegicus [2]) of the same compound?
**A.** 26.9 PVCs/min

**Q.** What about the Duration (Rattus norvegicus [15]) of the same compound?
**A.** <4.9 s

**Q.** What about the Frequency (Rattus norvegicus [4]) of the same compound?
**A.** 3.9

**Q.** What about the Frequency (Rattus norvegicus [5]) of the same compound?
**A.** 2.5

**Q.** And the Incidence (Rattus norvegicus [16])?
**A.** 7 N

**Q.** What about the Incidence (Rattus norvegicus [17]) of the same compound?
**A.** 8 N

**Q.** And the Duration (Rattus norvegicus [7])?
**A.** 79.9 s

**Q.** What about the Reducing activity [8] of the same compound?
**A.** 93%

**Q.** Which results are given for `CCCCCCCCCCCCCCCOC1=C(O)OC(C(O)CO)C1=O` (configuration not stated)?
**A.** Antilipid peroxidation (Rattus norvegicus [10]): 67.4%; Activity (Rattus norvegicus [2]): <4.3 min; Duration (Rattus norvegicus [3]): 11.9 s; Frequency (Rattus norvegicus [18]): 5; pIC50 (Rattus norvegicus [12]): 5.25; Incidence (Rattus norvegicus [19]): 4 N; Incidence (Rattus norvegicus [20]): 6 N; Reducing activity [8]: 95.4%; Duration (Rattus norvegicus [21]): <3 s; Frequency (Rattus norvegicus [22]): <0.9
